Test results from ChEMBL document CHEMBL3124858, “Drug design targeting protein-protein interactions (PPIs) using multiple ligand simultaneous docking (MLSD) and drug repositioning: discovery of raloxifene and bazedoxifene as novel inhibitors of IL-6/GP130 interface” (J Med Chem, 2014).
The source made the active and inactive calls. The rule behind the calls is not given here.

Legend:
[1] = Cytotoxicity against human MIAPaCa2 cells assessed as cell viability; format: functional, cell-based; settings: MIA PaCa-2
[2] = Cytotoxicity against ER-negative human SUM159 cells assessed as cell viability after 72 hrs by MTT assay in presence of IL-6; format: functional, cell-based; settings: SUM-159-PT
Method in brief: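 SUM159 (ER negative) seeded at 3,000 cells/well, given […] compound in triplicate with 10% FBS. Incubated 72 h at 37 °C, then MTT read-out, absorbance at 595 nm. IC50 from curve fitting.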

[3] = target: T1, IL6Ralpha/GP130 (Homo sapiens) (UniProt P08887+P40189); assay: Inhibition of IL-6Ralpha/GP130 interaction in ER-negative human SUM159 cells overexpressing IL-6 assessed as inhibition of constitutive STAT3 phosphorylation at Y705 at 10 to 30 uM after 24 hrs by Western blot analysis; format: cell-based
Method in brief: (§1)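 Constitutive STAT3 activity in SUM159 (ER negative) cells grown in DMEM/10% FBS. Compound (10-50µM) or DMSO added at 60-80% confluence with 10% FBS for 24 h. RIPA whole-cell lysates run on SDS-PAGE and immunoblotted overnight at 4 °C for pSTAT3 (Tyr705), STAT3 and GAPDH. Detection by chemiluminescence.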

[4] = target: T1, IL6Ralpha/GP130 (Homo sapiens); assay: Inhibition of IL-6Ralpha/GP130 interaction in human PANC-1 cells assessed as inhibition of IL-6-induced STAT3 phosphorylation at Y705 at 25 uM […] measured after 24 hrs by Western blot analysis; format: cell-based
Method in brief: (§2)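 PANC-1 cells (GP130+, ER−) in DMEM/10% FBS, stimulated with 50 ng/ml IL-6 or IFN-γ for 30 min before compound (10-50µM range), then 24 h at 60-80% confluence with 10% FBS. Whole-cell extracts made in RIPA with protease inhibitors. Blotted for pSTAT3 (Tyr705), STAT3, pSTAT1 (Tyr701), STAT1 and GAPDH, with chemiluminescent detection.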

[5] = target: LIFR/GP130 (Homo sapiens) (UniProt P40189+P42702); assay: Inhibition of LIFR/GP130 interaction in human PANC-1 cells assessed as inhibition of LIF-induced STAT3 phosphorylation at Y705 at 25 uM after 24 hrs by Western blot analysis; format: cell-based
PANC-1 = assay: Inhibition of IFN-gamma receptor/GP130 interaction in human PANC-1 cells assessed as inhibition of IFN-gamma-induced STAT1 phosphorylation at Y701 at 25 uM […] measured after 24 hrs by Western blot analysis; format: cell-based; method in brief: as §2
[6] = target: T2, Interleukin-6 receptor subunit beta (Homo sapiens, UniProt P40189); assay: Binding affinity to GP130 (unknown origin) by surface plasmon resonance analysis
T2 sequence (P40189 whole entry): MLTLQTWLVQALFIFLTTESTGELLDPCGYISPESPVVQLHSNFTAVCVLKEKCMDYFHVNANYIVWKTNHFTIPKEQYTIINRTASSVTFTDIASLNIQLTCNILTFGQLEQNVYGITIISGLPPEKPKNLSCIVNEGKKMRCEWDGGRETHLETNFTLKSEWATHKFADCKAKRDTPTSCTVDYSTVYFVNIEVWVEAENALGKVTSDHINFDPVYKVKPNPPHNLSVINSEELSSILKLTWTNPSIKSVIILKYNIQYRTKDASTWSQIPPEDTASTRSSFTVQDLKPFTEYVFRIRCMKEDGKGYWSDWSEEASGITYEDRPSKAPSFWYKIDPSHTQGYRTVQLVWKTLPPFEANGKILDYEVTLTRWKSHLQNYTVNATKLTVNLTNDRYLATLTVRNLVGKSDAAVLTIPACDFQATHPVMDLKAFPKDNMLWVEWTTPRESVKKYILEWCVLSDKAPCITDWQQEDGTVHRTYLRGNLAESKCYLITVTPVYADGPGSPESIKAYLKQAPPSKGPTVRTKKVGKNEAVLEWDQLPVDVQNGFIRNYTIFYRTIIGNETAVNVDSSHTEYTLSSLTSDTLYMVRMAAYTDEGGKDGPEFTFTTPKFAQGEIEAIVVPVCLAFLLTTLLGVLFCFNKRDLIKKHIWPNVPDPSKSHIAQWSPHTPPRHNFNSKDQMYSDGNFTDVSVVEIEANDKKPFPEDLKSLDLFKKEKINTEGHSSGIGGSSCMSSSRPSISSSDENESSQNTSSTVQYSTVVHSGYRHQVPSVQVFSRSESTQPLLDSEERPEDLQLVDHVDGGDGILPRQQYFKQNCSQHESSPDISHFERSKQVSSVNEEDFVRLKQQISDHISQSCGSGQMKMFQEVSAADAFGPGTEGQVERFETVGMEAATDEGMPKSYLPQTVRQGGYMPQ

[7] = target: T1, IL6Ralpha/GP130 (Homo sapiens); assay: Inhibition of IL-6Ralpha/GP130 interaction in ER-negative human SUM159 cells overexpressing IL-6 assessed as inhibition of constitutive STAT3 phosphorylation at Y705 at 15 to 50 uM after 24 hrs by Western blot analysis; format: cell-based; method in brief: as §1

T1 sequence (P08887 whole entry, looked up, one chain of several): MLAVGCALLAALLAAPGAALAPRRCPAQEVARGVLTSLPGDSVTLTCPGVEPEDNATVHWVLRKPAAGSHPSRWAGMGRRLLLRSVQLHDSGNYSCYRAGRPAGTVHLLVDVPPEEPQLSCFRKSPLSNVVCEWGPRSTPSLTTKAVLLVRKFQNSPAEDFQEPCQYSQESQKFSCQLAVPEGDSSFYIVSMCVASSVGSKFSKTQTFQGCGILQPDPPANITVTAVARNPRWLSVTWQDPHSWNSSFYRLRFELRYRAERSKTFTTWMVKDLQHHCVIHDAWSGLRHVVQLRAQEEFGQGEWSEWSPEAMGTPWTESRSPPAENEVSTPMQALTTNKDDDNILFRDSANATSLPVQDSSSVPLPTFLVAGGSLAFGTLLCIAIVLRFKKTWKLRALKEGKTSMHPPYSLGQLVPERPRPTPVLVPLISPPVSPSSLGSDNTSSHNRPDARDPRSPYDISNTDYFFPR
Sequence of LIFR/GP130 (Homo sapiens) (P42702 whole entry, looked up, one chain of several): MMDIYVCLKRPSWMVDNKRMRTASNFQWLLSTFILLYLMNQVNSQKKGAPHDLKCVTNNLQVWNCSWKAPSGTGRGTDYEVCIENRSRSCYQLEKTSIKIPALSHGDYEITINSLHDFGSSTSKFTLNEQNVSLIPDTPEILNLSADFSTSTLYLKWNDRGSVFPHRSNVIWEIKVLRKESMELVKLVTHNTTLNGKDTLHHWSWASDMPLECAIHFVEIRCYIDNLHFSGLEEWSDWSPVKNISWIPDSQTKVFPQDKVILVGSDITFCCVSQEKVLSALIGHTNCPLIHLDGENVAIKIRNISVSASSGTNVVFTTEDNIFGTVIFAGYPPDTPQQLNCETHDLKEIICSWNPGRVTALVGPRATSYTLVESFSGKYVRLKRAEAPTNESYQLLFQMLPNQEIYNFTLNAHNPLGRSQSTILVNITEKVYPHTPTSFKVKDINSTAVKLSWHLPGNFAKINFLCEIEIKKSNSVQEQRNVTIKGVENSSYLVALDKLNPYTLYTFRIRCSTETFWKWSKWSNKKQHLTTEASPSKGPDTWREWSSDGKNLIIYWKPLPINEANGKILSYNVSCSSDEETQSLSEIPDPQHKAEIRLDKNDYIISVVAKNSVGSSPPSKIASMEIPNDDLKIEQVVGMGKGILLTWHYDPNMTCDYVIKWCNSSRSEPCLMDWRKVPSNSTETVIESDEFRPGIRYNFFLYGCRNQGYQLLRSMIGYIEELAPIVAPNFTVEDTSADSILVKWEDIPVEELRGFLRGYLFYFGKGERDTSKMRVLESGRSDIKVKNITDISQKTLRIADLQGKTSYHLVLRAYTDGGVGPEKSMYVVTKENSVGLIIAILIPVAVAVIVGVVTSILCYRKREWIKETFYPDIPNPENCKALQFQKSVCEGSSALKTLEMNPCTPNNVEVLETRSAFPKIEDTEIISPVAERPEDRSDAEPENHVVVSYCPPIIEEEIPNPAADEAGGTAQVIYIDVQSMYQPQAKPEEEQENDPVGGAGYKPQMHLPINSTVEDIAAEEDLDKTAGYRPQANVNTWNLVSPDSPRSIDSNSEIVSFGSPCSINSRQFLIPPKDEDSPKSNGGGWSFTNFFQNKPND

| Structure (SMILES) | IC50 [1] [µM] | IC50 [2] [µM] | inhibition [3] | inhibition [4] | inhibition [5] | inhibition (PANC-1) | Kd [6] [µM] | inhibition [7] |
| --- | --- | --- | --- | --- | --- | --- | --- | --- |
| Cc1c(-c2ccc(O)cc2)n(Cc2ccc(OCCN3CCCCCC3)cc2)c2ccc(O)cc12 [BAZEDOXIFENE] | 9.7 | 24.9 | Active | Active | inactive | inactive |  |  |
| CCCCC1=C(C)C(=O)[C@](C)(CN2c3ccccc3[C@]3(O)CCOC23)C1=O (stereo partly drawn) [MADINDOLINE A] |  | > 250 |  |  |  |  | 288 |  |
| O=C(c1ccc(OCCN2CCCCC2)cc1)c1c(-c2ccc(O)cc2)sc2cc(O)ccc12 [RALOXIFENE] | 26.3 | 43.2 |  |  | inactive | inactive |  | Active |
